Measurements pooled from the literature.
Lines come from different studies, so protocols differ.
USP51: Ubiquitin carboxyl-terminal hydrolase 51 (USP51, Homo sapiens, UniProt Q70EK9)
GHSR: Growth hormone secretagogue receptor type 1 (GHSR, Homo sapiens, UniProt Q92847)
CASP3: Caspase-3 (CASP3, Homo sapiens, UniProt P42574)

Structure (SMILES)	target	observed	mode	technique	tested at	inhibition
Cn1cc(-c2cccc(N3CCc4c(sc5c4CC(C)(C)C5)C3=O)c2CO)cc(Nc2ccncn2)c1=O	Calcium/calmodulin-dependent protein kinase type IV (CAMK4, Homo sapiens, UniProt Q16566)	enzyme activity	inhibitor	–	1 µM	-5%
C#Cc1n[nH]c2c(-c3cn(C(C)c4ccccn4)c(=O)[nH]c3=O)cc(F)cc12 (stereo not drawn)	Serine/threonine-protein kinase Chk1 (CHEK1, Homo sapiens, UniProt O14757)	enzyme activity	inhibitor	–	1 µM	7%
O=C1CCC[C@@H]2[C@H]3CCCN4CCC[C@H](CN12)[C@@H]34	USP51	enzyme activity	inhibitor	–	5 µM	0%
c1ccc(C(NCCNC(c2ccccc2)c2ccccc2)c2ccccc2)cc1	GHSR	cell-free assay	–	–	10 µM	86%
N=C(N)c1ccc2cc(OC(=O)c3ccc(N=C(N)N)cc3)ccc2c1	CASP3	enzyme activity	inhibitor	–	10 µM	0%
CC(C)N1CCC[C@H]1CNC(=O)c1cn(C2CCCC2)c(=O)c2c1c1ccccc1n2C	Sodium- and chloride-dependent GABA transporter 1 (Slc6a1, Rattus norvegicus, UniProt P23978)	ligand displacement	–	radioligand	10 µM	-2%
O=C(Nc1cccnn1)N1CCN([C@@H]2CCOc3cc(C(F)(F)F)ccc32)CC1	Angiotensin-converting enzyme (ACE, Homo sapiens, UniProt P12821)	enzyme activity	inhibitor	–	20 µM	-7%
COC1=CC(=O)O[C@@H](/C=C/c2ccccc2)C1	USP51	enzyme activity	inhibitor	–	5 µM	40%
CC(=O)N[C@@H](CC(=O)O)C(=O)N[C@@H](CC(N)=O)C(=O)N[C@@H](CC(C)C)C(=O)N[C@H](C=O)CC(=O)O	CASP3	enzyme activity	inhibitor	–	0.1 µM	80%
O=c1cccc2n1C[C@@H]1CNC[C@H]2C1	USP51	enzyme activity	inhibitor	–	5 µM	0%
C[C@H](C(=O)N[C@H]1COc2ccccc2[C@@H]1S(C)(=O)=O)c1ccc(F)cc1	GHSR	cell-free assay	–	–	10 µM	-1%
CC1=C2[C@H]3OC(=O)[C@@H](C)[C@@H]3CC[C@@]2(C)C=CC1=O	USP51	enzyme activity	inhibitor	–	5 µM	28%
Cc1ncc(C)n2nc(/C=C/c3nc(N4CCCC4)cc(N4CCOCC4)n3)nc12	Peroxisome proliferator-activated receptor gamma (PPARG, Homo sapiens, UniProt P37231)	ligand displacement	–	–	10 µM	3%
C[C@@H]1CC[C@H]2[C@@H](C)C(=O)O[C@@H]3O[C@@]4(C)CC[C@@H]1[C@]32OO4	USP51	enzyme activity	inhibitor	–	5 µM	17%
C#Cc1n[nH]c2c(-c3cn([C@@H](C)c4ccccc4)c(=O)[nH]c3=O)cc(F)cc12	DNA-dependent protein kinase catalytic subunit (PRKDC, Homo sapiens, UniProt P78527)	enzyme activity	inhibitor	–	0.1 µM	-1.6%
